# Data: ChEMBL document CHEMBL1128352, “Substituted (1,2-diarylethyl)amide acyl-CoA:cholesterol acyltransferase inhibitors: effect of polar groups on in vitro and in vivo activity” (J Med Chem, 1995)
# Columns and labels:
# [1] = molecular target: T1, Sterol O-acyltransferase 1 (Rattus norvegicus, UniProt O70536); assay: In vitro inhibition of acyl coenzyme A:cholesterol acyltransferase 1, rat liver microsomal assay
# T1 sequence (O70536 whole entry): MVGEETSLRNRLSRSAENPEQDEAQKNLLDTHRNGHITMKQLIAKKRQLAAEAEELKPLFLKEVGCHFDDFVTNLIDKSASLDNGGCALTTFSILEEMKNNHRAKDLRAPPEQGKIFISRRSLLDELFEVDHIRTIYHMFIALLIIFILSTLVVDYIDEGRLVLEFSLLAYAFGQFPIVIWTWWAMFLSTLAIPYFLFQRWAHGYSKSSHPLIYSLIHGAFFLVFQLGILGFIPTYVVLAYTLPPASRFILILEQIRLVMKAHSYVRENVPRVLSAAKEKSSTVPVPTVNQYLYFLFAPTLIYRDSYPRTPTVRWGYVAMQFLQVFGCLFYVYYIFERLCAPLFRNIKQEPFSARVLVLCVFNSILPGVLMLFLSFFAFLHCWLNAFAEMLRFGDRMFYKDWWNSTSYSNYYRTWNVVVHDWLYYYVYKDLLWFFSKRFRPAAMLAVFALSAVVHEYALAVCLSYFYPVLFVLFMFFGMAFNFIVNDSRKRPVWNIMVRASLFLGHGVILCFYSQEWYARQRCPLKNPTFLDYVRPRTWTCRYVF
# Outline: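 Compound added from DMSO stock and preincubated 15 min at 37 °C. [³H]oleoyl-CoA (10 µM final, 1 µCi) then added for 15 min at 37 °C. Cholesteryl [³H]oleate separated by silica TLC and counted by liquid scintillation.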
# Cricetinae gen. sp. [2] = assay: In vivo effect on cholesteryl esters level of cholesterol-fed hamsters at a dose of 50 mg/kg per oral; format: functional
# Outline: (§1)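 Male golden Syrian hamsters (100–125 g) were fed a high-cholesterol diet for 7 days. Compound was given by oral gavage in 0.2 mL corn oil/day. Liver lipids were Folch-extracted and hepatic cholesteryl ester measured by HPLC. Results are given as percent change versus cholesterol-fed controls dosed with vehicle alone.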
# Cricetinae gen. sp. [3] = assay: In vivo effect on serum cholesterol level of cholesterol-fed hamsters at a dose of 50 mg/kg per oral; format: functional
# Cricetinae gen. sp. [4] = assay: In vivo effect on serum cholesterol level of cholesterol-fed hamsters at a dose of 50(mpk); format: functional
# Cricetinae gen. sp. [5] = assay: In vivo dose effecting the cholesteryl esters in cholesterol-fed hamsters at a dose of 50(mpk); format: functional
# Cricetinae gen. sp. [6] = assay: In vivo effect on cholesteryl esters in cholesterol-fed hamsters at a dose of 50(mpk); format: functional; outline: as §1
# Cricetinae gen. sp. [7] = assay: In vivo effect on serum cholesterol level of cholesterol-fed hamsters at a dose of 100(mpk); format: functional
# Cricetinae gen. sp. [8] = assay: In vivo effect on cholesteryl esters in cholesterol-fed hamsters at a dose of 100(mpk); format: functional; outline: as §1
# [9] = molecular target: T2, Sterol O-acyltransferase 1 (Rattus norvegicus) (UniProt O70536); assay: In vitro ability of compound to inhibit Acyl coenzyme A:cholesterol acyltransferase 1 using rat liver microsomal assay; details: concentration not given here
# T2 sequence (whole entry): T1 sequence (O70536 whole entry)
# Outline: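 Rat liver microsomes (12.5 µg protein) in 0.1 M potassium phosphate with 2 mM DTT, pH 7.4, and 90 µM fatty-acid-free BSA. Compound added from DMSO stock and preincubated 15 min at 37 °C. [³H]oleoyl-CoA (10 µM final, 1 µCi) then added for 15 min at 37 °C. Cholesteryl [³H]oleate separated by silica TLC and counted by liquid scintillation.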
SMILES,IC50 [1],Change (Cricetinae gen. sp. [2]),Change (Cricetinae gen. sp. [3]),also measured
COc1ccc(CC(NC(=O)C(c2ccccc2)c2ccccc2)c2ccccc2)cc1 (configuration not stated),1600 nM,-65%,-14%,
COc1ccc(CC(NC(=O)C(c2ccccc2)c2ccccc2)c2cccc(OC)c2)cc1 (configuration not stated),2400 nM,0%,-20%,
C[Si](C)(C)CCOCn1ccnc1CC(NC(=O)C(c1ccccc1)c1ccccc1)c1ccccc1 (configuration not stated),5000 nM,-24%,0%,
CCCCCCCCCCC(C)(C)C(=O)Nc1c(OC)cc(OC)cc1OC [CL-976],,,,Change (Cricetinae gen. sp. [4]): -10%; ED50 (Cricetinae gen. sp. [5]): 20 mg/kg; Change (Cricetinae gen. sp. [6]): -67%
O=C(NC(Cc1ccccc1)c1ccc(O)cc1)C(c1ccccc1)c1ccccc1 (configuration not stated),1000 nM,-69%,-14%,
CCCCCCCC/C=C\CCCCCCCC(=O)NC(Cc1ccccc1)c1ccccc1 (configuration not stated),,,,Change (Cricetinae gen. sp. [7]): -4%; Change (Cricetinae gen. sp. [8]): -23%
CCCCCCCN(Cc1ccc(CC(C)(C)C)cc1)C(=O)Nc1ccc(F)cc1F [CL-277082],,,,Change (Cricetinae gen. sp. [4]): -29%; ED50 (Cricetinae gen. sp. [5]): 15 mg/kg; Change (Cricetinae gen. sp. [6]): -85%
COc1ccc(CC(NC(=O)C(c2ccccc2)c2ccccc2)c2ccccc2)cc1OC (configuration not stated),500 nM,-26%,-21%,
"Nc1ccc(CC(NC(=O)C(c2ccccc2)c2ccccc2)c2ccccc2)cc1 (single isomer, unassigned; (-))",,-81%,0%,
O=C(NC(Cc1ncc[nH]1)c1ccccc1)C(c1ccccc1)c1ccccc1 (configuration not stated),> 10000 nM,,,
CCCCCCCCCC[Si](C)(C)CCC(=O)NC(Cc1ccc(C)cc1)c1ccccc1 (configuration not stated),300 nM,,,Change (Cricetinae gen. sp. [7]): -5%; Change (Cricetinae gen. sp. [8]): 0%
Nc1ccc(C(Cc2ccccc2)NC(=O)C(c2ccccc2)c2ccccc2)cc1 (configuration not stated),2800 nM,-24%,0%,
O=C(NC(Cc1ccccc1)c1cccc(O)c1)C(c1ccccc1)c1ccccc1 (configuration not stated),,-19%,-17%,inhibition [9]: 88%
O=C(NC(Cc1ccc(O)cc1)c1ccc(O)cc1)C(c1ccccc1)c1ccccc1 (configuration not stated),,-40%,-20%,inhibition [9]: 97%
Nc1ccc(CC(NC(=O)C(c2ccccc2)c2ccccc2)c2ccccc2)cc1 (racemic),,,,Change (Cricetinae gen. sp. [4]): -13%; ED50 (Cricetinae gen. sp. [5]): 21 mg/kg; Change (Cricetinae gen. sp. [6]): -60%
O=C(O)c1ccc(CC(NC(=O)C(c2ccccc2)c2ccccc2)c2ccccc2)cc1 (configuration not stated),> 10000 nM,,,
O=C(NC(Cc1ccc(O)cc1)c1ccccc1)C(c1ccccc1)c1ccccc1 (configuration not stated),800 nM,0%,0%,
O=C(NC(Cc1ccccc1)c1cccnc1)C(c1ccccc1)c1ccccc1 (configuration not stated),4000 nM,0%,-9%,
CCCCCCCn1ccnc1CC(NC(=O)C(c1ccccc1)c1ccccc1)c1ccccc1 (configuration not stated),5000 nM,0%,0%,
O=C(NC(Cc1ccccc1)c1ccncc1)C(c1ccccc1)c1ccccc1 (configuration not stated),2300 nM,-29%,-13%,
COc1ccc(C(Cc2ccccc2)NC(=O)C(c2ccccc2)c2ccccc2)cc1 (configuration not stated),1500 nM,-69%,-14%,
COc1cccc(C(Cc2ccccc2)NC(=O)C(c2ccccc2)c2ccccc2)c1 (configuration not stated),1500 nM,0%,0%,
O=C(NC(Cc1ccccc1)c1ccccc1)C(c1ccccc1)c1ccccc1 (configuration not stated),460 nM,,,Change (Cricetinae gen. sp. [4]): 0%; Change (Cricetinae gen. sp. [6]): -15%
CCCCCCCC/C=C\CCCCCCC(C)(C)C(=O)NC(Cc1ccc(N)cc1)c1ccccc1 (configuration not stated),360 nM,,,Change (Cricetinae gen. sp. [7]): -24%; Change (Cricetinae gen. sp. [8]): -54%
C[Si](C)(C)CCOCn1ccnc1C(Cc1ccccc1)NC(=O)C(c1ccccc1)c1ccccc1 (configuration not stated),> 10000 nM,,,
Nc1ccc(CC(NC(=O)C(c2ccccc2)c2ccccc2)c2ccccc2)cc1 (stereo in doubt; (+)-5),,0%,,

# Second part, led by results:
IC50 [1],SMILES,Change (Cricetinae gen. sp. [2]),Change (Cricetinae gen. sp. [3]),also measured
> 10000 nM,COC(=O)c1ccc(CC(NC(=O)C(c2ccccc2)c2ccccc2)c2ccccc2)cc1 (configuration not stated),,,
> 10000 nM,COc1ccc(CC(NC(=O)C(c2ccccc2)c2ccccc2)c2ccc(OC)cc2)cc1 (configuration not stated),-32%,0%,
1800 nM,COc1ccccc1C(Cc1ccccc1)NC(=O)C(c1ccccc1)c1ccccc1 (configuration not stated),-51%,0%,
360 nM,CS(=O)(=O)Nc1ccc(CC(NC(=O)C(c2ccccc2)c2ccccc2)c2ccccc2)cc1 (configuration not stated),-32%,-17%,
3500 nM,O=C(NC(Cn1ccnc1)c1ccccc1)C(c1ccccc1)c1ccccc1 (configuration not stated),0%,0%,
350 nM,CC(=O)Nc1ccc(CC(NC(=O)C(c2ccccc2)c2ccccc2)c2ccccc2)cc1 (configuration not stated),0%,-12%,
10000 nM,O=C(O)c1ccc(C(Cc2ccccc2)NC(=O)C(c2ccccc2)c2ccccc2)cc1 (configuration not stated),0%,0%,
5000 nM,Nc1cccc(CC(NC(=O)C(c2ccccc2)c2ccccc2)c2ccccc2)c1 (configuration not stated),-31%,-15%,
1800 nM,O=C(NC(Cc1ccncc1)c1ccccc1)C(c1ccccc1)c1ccccc1 (configuration not stated),-52%,-10%,
> 10000 nM,O=C(NC(Cc1ccccc1)c1ncc[nH]1)C(c1ccccc1)c1ccccc1 (configuration not stated),,,
> 10000 nM,O=C(NC(Cc1ccccc1)c1cc[n+]([O-])cc1)C(c1ccccc1)c1ccccc1 (configuration not stated),-28%,0%,
